Reference: ChEMBL document CHEMBL1152821, “Discovery of novel DNA gyrase inhibitors by high-throughput virtual screening” (Antimicrob Agents Chemother, 2007)
Values belong to the compound of their own block, whether it stands above or below them. Calls of active or inactive are those of the source. The calls are words filed in the database; no cut-off is given here.

Legend:
[1] = Inhibition of Escherichia coli recombinant DNA gyrase-mediated supercoiling of relaxed pRSET A-DNA by agarose gel electrophoresis
Procedure, shortened: (§1)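 Gyrase reconstituted from purified GyrA and GyrB (1:1.4); substrate is pRSET A relaxed with wheat germ topo I. 0.5 μg DNA and drug preincubated on ice 10 min in Tris-acetate pH 7.9, KOAc, Mg acetate, DTT, 1.5 mM ATP, spermidine, BSA. Started with 2.5 nM GyrA/3.5 nM GyrB, 30°C 30 min, then SDS/EDTA stop. 1% agarose gel, ethidium stain, densitometry; % supercoiled versus no-drug control.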

[2] = biological target: T1, DNA gyrase (Escherichia coli) (UniProt P0AES6+P0AES4); assay: Inhibition of Escherichia coli recombinant DNA gyrase assessed as enzyme-mediated supercoiling of relaxed pRSET A-DNA at 640 uM by agarose gel electrophoresis; assay type: protein-complex assay; parameters: scale not given: the % may be the effect or the level left
Procedure, shortened: (§2)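 GyrA and GyrB, expressed in E. coli XL1-Blue and purified, reconstituted 1:1.4 (2.5 nM GyrA, 3.5 nM GyrB). Substrate was 0.5 μg relaxed pRSET A DNA (topoisomerase I-relaxed). Buffer: 25 mM Tris-acetate pH 7.9, 20 mM K acetate, 10 mM Mg acetate, 2 mM DTT, 1.5 mM ATP, 5 mM spermidine, 50 μg/ml BSA. Drug preincubated 10 min on ice; reaction 30 min at 30°C. Run on 1% agarose 20 h, stained with ethidium bromide, bands quantitated. % supercoiled DNA expressed relative to no-drug control.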

[3] = biological target: T1, DNA gyrase (Escherichia coli); assay: Inhibition of Escherichia coli recombinant DNA gyrase assessed as enzyme-mediated supercoiling of relaxed pRSET A-DNA at 640 uM by agarose gel electrophoresis in presence of 0.01% Triton X-100; assay type: protein-complex assay; parameters: scale not given: the % may be the effect or the level left; procedure, shortened: as §2
[4] = tested on: Nucleic Acid; assay: Binding affinity to pGEM2 DNA assessed as DNA intercalation at 1600 uM by DNA unwinding assay; assay type: nucleic-acid assay
Procedure, shortened: (§3)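 Drug-induced DNA unwinding measured with pGEM2 plasmid DNA relaxed by wheat germ DNA topoisomerase I, following a previously described method.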

[5] = tested on: Nucleic Acid; assay: Binding affinity to pGEM2 DNA assessed as DNA intercalation at 640 uM by DNA unwinding assay; assay type: nucleic-acid assay
[6] = Inhibition of Escherichia coli DNA gyrase B ATPase activity by spectrophotometry
Procedure, shortened: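 DNA-independent ATPase of purified E. coli GyrB (40 nM) with 2 mM ATP. ATP hydrolysis coupled to NADH oxidation and read spectrophotometrically. Ki calculated from Ki(app) as Ki = Ki(app)/(1 + [ATP]/Km), taking Km 0.3 mM for E. coli gyrase ATPase.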

[7] = tested on: Escherichia coli; assay: Inhibition of Escherichia coli recombinant DNA gyrase-mediated supercoiling activity of relaxed pRSET A-DNA at 192 uM by agarose gel electrophoresis; parameters: scale not given: the % may be the effect or the level left; procedure, shortened: as §2
[8] = tested on: Escherichia coli; assay: Antibacterial activity against Escherichia coli XL1-Blue assessed as complete inhibition at 192 uM with in 30 mins; assay type: functional, organism-based
Procedure, shortened: (§4)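 Log-phase E. coli XL1-Blue (overnight LB cultures at 37°C diluted to OD595 0.05 in fresh LB, shaken at 37°C until log phase) transferred into flasks containing filter-sterilized drug at various concentrations. Shaking growth continued at 37°C. Growth followed by culture absorbance at OD595 over time.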

[9] = tested on: Escherichia coli; assay: Antibacterial activity against Escherichia coli XL1-Blue assessed as growth inhibition at 64 uM after 30 mins; assay type: functional, organism-based; procedure, shortened: as §4
[10] = tested on: Escherichia coli; assay: Antibacterial activity against Escherichia coli XL1-Blue assessed as growth inhibition at 21 uM after 60 mins; assay type: functional, organism-based; procedure, shortened: as §4
[11] = biological target: T1, DNA gyrase (Escherichia coli); assay: Inhibition of Escherichia coli recombinant DNA gyrase assessed as enzyme-mediated supercoiling of relaxed pRSET A-DNA at 170 uM by agarose gel electrophoresis; assay type: protein-complex assay; parameters: scale not given: the % may be the effect or the level left; procedure, shortened: as §1
[12] = biological target: T1, DNA gyrase (Escherichia coli); assay: Inhibition of Escherichia coli recombinant DNA gyrase assessed as enzyme-mediated supercoiling of relaxed pRSET A-DNA at 170 uM by agarose gel electrophoresis in presence of 0.01% Triton X-100; assay type: protein-complex assay; parameters: scale not given: the % may be the effect or the level left; procedure, shortened: as §1
[13] = biological target: T1, DNA gyrase (Escherichia coli); assay: Inhibition of Escherichia coli recombinant DNA gyrase assessed as enzyme-mediated supercoiling of relaxed pRSET A-DNA at 170 uM by agarose gel electrophoresis in presence of 0.025% Triton X-100; assay type: protein-complex assay; parameters: scale not given: the % may be the effect or the level left; procedure, shortened: as §1
[14] = tested on: Nucleic Acid; assay: Binding affinity to pGEM2 DNA assessed as DNA intercalation at >=50 uM by DNA unwinding assay; assay type: nucleic-acid assay; procedure, shortened: as §3
[15] = tested on: Nucleic Acid; assay: Binding affinity to pGEM2 DNA assessed as DNA intercalation at 100 uM by DNA unwinding assay; assay type: nucleic-acid assay; procedure, shortened: as §3
[16] = tested on: Escherichia coli; assay: Inhibition of Escherichia coli DNA gyrase B ATPase activity up to 1.5 mM by spectrophotometry
Procedure, shortened: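 DNA-independent ATPase of purified E. coli GyrB (40 nM) with 2 mM ATP, read spectrophotometrically by coupling ATP hydrolysis to NADH oxidation. Ki calculated as Ki(app)/(1 + [ATP]/Km), with Km 0.3 mM for E. coli gyrase ATPase.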

[17] = tested on: Nucleic Acid; assay: Binding affinity to pGEM2 DNA assessed as DNA intercalation at 1.6 mM by DNA unwinding assay

Structure (SMILES): O=NNc1cnc(O)nc1O
IC50 [1]: 338 µM
Activity [2]: 10%
Activity [3]: 17%
Activity [4]: inactive
Activity [5]: inactive
Ki [6]: 149 µM
Activity [7]: > 30%
Activity [8]: Active
Activity [9]: Active
Activity [10]: Active

Structure (SMILES): CO[C@@H]1[C@@H](OC(=O)c2ccc(C)[nH]2)[C@@H](O)[C@@H](Oc2ccc3c(O)c(NC(=O)c4c[nH]c(C(=O)Nc5c(O)c6ccc(O[C@H]7OC(C)(C)[C@H](OC)[C@@H](OC(=O)c8ccc(C)[nH]8)[C@H]7O)c(C)c6oc5=O)c4C)c(=O)oc3c2C)OC1(C)C [COUMERMYCIN]
IC50 [1]: 0.04 µM

IC50 [1]: 50 µM
Activity [11]: 7%
Activity [12]: 13%
Activity [13]: 12%
Activity [14]: Active
Structure (SMILES): O=c1ccc2nccc3c4ccccc4n1c23 [CANTHIN-6-ONE]

IC50 [1]: 72 µM
Activity [15]: inactive
Structure (SMILES): O=c1[nH]nc(-c2cc(-c3ccccc3)nc3ccccc23)o1

IC50 [1]: 737 µM
Activity [4]: inactive
Structure (SMILES): O=Cc1c[nH]nn1

IC50 [1]: 814 µM
Activity [4]: inactive
Activity [16]: inactive
Activity [17]: inactive
Structure (SMILES): NC(=O)c1[nH]cnc1N

IC50 [1]: 1.2 µM
Structure (SMILES): O=C(O)c1cn(C2CC2)c2cc(N3CCNCC3)c(F)cc2c1=O [CIPROFLOXACIN]
